The species named for one assay is Rattus norvegicus. The assay is described as follows: Uptake in the thyroid or any of the other tissues tested in rats; NS- No significant activity. In kind it is functional, organism-based. To be noted: Thyroid gland. The method in brief:
(§1)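 Female Fischer 344 rats (10–12 weeks, 170–200 g, food and water ad libitum) received 7.95 μCi of the 125I-labeled barbiturate (sp act ~155 mCi/mmol) in filtered pH 7.4 phosphate buffer via lateral tail vein under ether anesthesia. Four rats per time point were killed at 2 min to 1 day. Thyroid and other organs were excised, rinsed, blotted, weighed and gamma-counted as % injected dose/g.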

Assay [1] can be described thus: In vivo deiodination was determined; Resistant. It counts as functional, organism-based. The method in brief: as §1

Activity calls are given as the source filed them. No cut-off for these calls is given here.

Turning to `CCOC(=O)C(CC)(CCC/C=C/I)C(=O)O` (configuration not stated), the result in the assay listed under Rattus norvegicus was inactive. The Activity entry in assay [1] was “Resistant”.
